Measured values of several laboratories.
Target: Serine/threonine-protein kinase 38 (STK38, Homo sapiens, UniProt Q15208)

| Structure (SMILES) | effect on | action | technique | cell line | concentration | measurement | result |
| --- | --- | --- | --- | --- | --- | --- | --- |
| C[S+]([O-])c1ccc(-c2nc(-c3ccncc3)c(-c3ccc(F)cc3)[nH]2)cc1 (stereo not shown) | cell-free assay |  |  |  | 0.5 µM | remaining signal | 105% |
| CC1(C)NC(=O)c2[nH]c3c(Cl)c(Cl)ccc3c2C1C#N (stereo not shown) | thermal stability |  | DSF |  | 10 µM | ΔTm | -0.1 °C |
| NS(=O)(=O)c1cc(NC(=O)C2(c3ccccc3Cl)CC2)ccc1Oc1cccc(Cl)c1 | cell-free assay |  | competition with immobilised ligand |  | 1 µM | remaining binding | 81% |
| Nc1ncnc2occ(-c3ccc(NC(=O)Nc4cc(C(F)(F)F)ccc4F)cc3)c12 | cell-free assay | inhibitor |  |  | 20 µM | remaining signal | 31% |
| Cc1c(NC(=O)c2cc(C(N)=O)nc3cc(F)ccc23)c(C(F)(F)F)nn1Cc1ccc(C#N)cc1 | cell-free assay |  | competition with immobilised ligand |  | 1 µM | remaining binding | 94% |
| CCC1(CC)NC(=O)c2c(c3ccc(Cl)c(Cl)c3n2C)C1C#N (stereo not shown) | thermal stability |  | DSF |  | 10 µM | ΔTm | 1.1 °C |
| CCN1CCN(Cc2ccc(NC(=O)c3ccc(C)c(Oc4ccnc5[nH]ccc45)c3)cc2C(F)(F)F)CC1 | target engagement in cells | inhibitor | chemoproteomics | A-375 | 5 µM | inhibition | -0.846% |
| O=C(Nc1cnn(-c2csc(C(=O)NC3COC3)c2)c1)Nc1ccccc1Cl | enzyme activity | inhibitor |  |  | 5 µM | remaining activity | 99.2% |
| CC/C(=N\NC(=O)NCc1cccc(O)c1)c1ccc(O)c(C)c1O | enzyme activity | inhibitor |  |  | 0.1 µM | inhibition | 18.8% |
| O=S(=O)(NC1CCC(c2cc(F)ccc2F)(S(=O)(=O)c2ccc(Cl)cc2)CC1)C(F)(F)F (stereo not shown) | cell-free assay |  | competition with immobilised ligand |  | 1 µM | remaining binding | 100% |
| CCN1CCN(Cc2ccc(NC(=O)c3ccc(C)c(/C=C/c4cnc5[nH]ccc5c4OC)c3)cc2C(F)(F)F)CC1 | target engagement in cells | inhibitor | chemoproteomics | A-375 | 0.5 µM | inhibition | -0.843% |
| CC(C)(O)[C@H]1CC[C@H](Nc2ccc3ncc(-c4cccc(C(F)(F)F)c4)n3n2)CC1 | enzyme activity | inhibitor |  |  | 1 µM | remaining activity | 96.7% |
| O=C1NC(=O)c2cc(Nc3ccc(F)cc3)c(Nc3ccc(F)cc3)cc21 | cell-free assay |  |  |  | 0.5 µM | remaining signal | 85.5% |
| CCC(=N\O)/C(C)=C/c1ccc(F)cc1 | cell-free assay |  | competition with immobilised ligand |  | 1 µM | remaining binding | 94% |
| Cn1c2c(c3ccc(Cl)c(Cl)c31)C(C#N)C(C)(C)NC2=O (stereo not shown) | thermal stability |  | DSF |  | 10 µM | ΔTm | 0.1 °C |
| Cc1nc(Cc2cccc(C(F)(F)F)c2)sc1-c1ccc(C(N)=O)nc1 | cell-free assay |  | competition with immobilised ligand |  | 1 µM | remaining binding | 81% |
| Cn1c2c(c3ccc(Cl)c(Cl)c31)C(C#N)C1(CCOCC1)NC2=O (stereo not shown) | thermal stability |  | DSF |  | 10 µM | ΔTm | 0 °C |
| CN([C@@H]1CCc2c(CC(=O)O)c3cc(S(C)(=O)=O)ccc3n2C1)S(=O)(=O)c1ccc(F)cc1 | cell-free assay |  | competition with immobilised ligand |  | 1 µM | remaining binding | 85% |
| N#CC1c2c([nH]c3c(Cl)c(Cl)ccc23)C(=O)NC12CCCCC2 (racemic) | thermal stability |  | DSF |  | 10 µM | ΔTm | 0.6 °C |
